Data from ChEMBL document CHEMBL2429727, “Syntheses, biological evaluation and SAR of ingenol mebutate analogues for treatment of actinic keratosis and non-melanoma skin cancer” (Bioorg Med Chem Lett, 2013).

Key:
[1] = Chemical stability of the compound in aqueous buffer assessed as drug recovery after 16 hrs at pH 7.4 by HPLC analysis; format: physicochemical; conditions: read-out: Drug recovery
Procedure, shortened: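 DMSO stock diluted with pre-heated (37 °C) aqueous buffer pH 7.4 to at most 30% v/v organic content, then shaken. Held in the HPLC autosampler at 37 °C, first injected within 5 min, then injected repeatedly over 16 h. Recovery taken from the fall in compound peak area, UV detection normally at 270 nm.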

Keratinocyte [2] = assay: Induction of TNFalpha release in human primary epidermal keratinocytes after 6 hrs; format: functional, cell-based
Procedure, shortened: (§1)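 Human adult log-phase primary epidermal keratinocytes subcultured at 10,000 cells/well. Incubated with titrated compound for 6 h at 37 °C in humidified 95% air/5% CO2. Secreted cytokines quantified on 4-spot cytokine plates. EC50 is the concentration giving 50% of the maximum effect of the ingenol mebutate reference. Emax is maximal response relative to that reference.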

[3] = Induction of oxidative burst in polymorphonuclear leukocytes (unknown origin) isolated from buffy coat at 10 uM after 40 mins by fluorescence assay relative to ingenol mebutate; format: functional
Procedure, shortened: (§2)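 PMN isolated and purified from fresh buffy coats, then incubated 40 min at ambient temperature with titrated compound (top concentration 10 µM) premixed with hydroethidine. Respiratory burst read as fluorescence in relative light units, emission 579 nm, excitation 485 nm. EC50 and Emax are expressed relative to the maximum effect of the ingenol mebutate reference.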

Keratinocyte [4] = assay: Induction of IL-8 release in human primary epidermal keratinocytes after 6 hrs by HTRF assay; format: functional, cell-based
Keratinocyte [5] = assay: Induction of TNFalpha release in human primary epidermal keratinocytes after 6 hrs relative to ingenol mebutate; format: functional; procedure, shortened: as §1
[6] = Induction of oxidative burst in polymorphonuclear leukocytes (unknown origin) isolated from buffy coat after 40 mins by fluorescence assay; format: functional, cell-based; procedure, shortened: as §2
Keratinocyte [7] = assay: Induction of IL-8 release in human primary epidermal keratinocytes after 6 hrs by HTRF assay relative to ingenol mebutate; format: functional
[8] = Induction of necrosis in human HeLa cells after 30 mins by resazurin assay; format: cell-based; conditions: read-out: LC50
Procedure, shortened: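 HeLa cells exposed to increasing ester concentrations up to 400 µM for 30 min at 37 °C. Remaining metabolic activity then read with a resazurin-based dye. LC50 is the concentration causing 50% loss of metabolic activity.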

Row | Structure (SMILES) | remaining at 16 h [1] [%] | EC50 (Keratinocyte [2]) [nM] | Emax at 10 µM [3] [%] | EC50 (Keratinocyte [4]) [nM] | Emax (Keratinocyte [5]) [%] | EC50 [6] [nM] | Emax (Keratinocyte [7]) [%] | CC50 at 0.5 h [8] [nM]
1 | CC1=C[C@]23C(=O)[C@@H](C=C(CO)[C@@H](O)[C@]2(O)[C@H]1OC(=O)C(C)C)[C@H]1[C@@H](C[C@H]3C)C1(C)C | 30 | 112 | 104 | 120 | 72 | 19 | 63 | –
2 | C=C(CC)C(=O)O[C@H]1C(C)=C[C@]23C(=O)[C@@H](C=C(CO)[C@@H](O)[C@]12O)[C@H]1[C@@H](C[C@H]3C)C1(C)C | 30 | 29 | 102 | 21 | 101 | 5.2 | 100 | 129000
3 | CO/N=C(/C(=O)O[C@H]1C(C)=C[C@]23C(=O)[C@@H](C=C(CO)[C@@H](O)[C@]12O)[C@H]1[C@@H](C[C@H]3C)C1(C)C)c1ccccc1 | 55 | 10000 | 117 | 10000 | 47 | 28 | 45 | –
4 | CC1=C[C@]23C(=O)[C@@H](C=C(CO)[C@@H](O)[C@]2(O)[C@H]1OC(=O)C1=CCCCC1)[C@H]1[C@@H](C[C@H]3C)C1(C)C | 60 | 10000 | 99 | 10000 | 42 | 6.7 | 45 | –
5 | CC1=C[C@]23C(=O)[C@@H](C=C(CO)[C@@H](O)[C@]2(O)[C@H]1OCC(=O)OC(C)(C)C)[C@H]1[C@@H](C[C@H]3C)C1(C)C | 95 | 10000 | 111 | 10000 | – | 3300 | – | 311000
6 | C/C=C(/C)C(=O)O[C@H]1C(C)=C[C@@]23C(=O)[C@H]([C@H]4[C@@H](C[C@H]2C)C4(C)C)[C@H]2O[C@@]2(CO)[C@@H](O)[C@]13O | – | 367 | 114 | 320 | 156 | 50 | 119 | –
7 | C/C=C(/C)C(=O)O[C@H]1C(C)=C[C@]23C(=O)[C@@H](C=C(COC)[C@@H](O)[C@]12O)[C@H]1[C@@H](C[C@H]3C)C1(C)C | 77 | 10000 | – | 10000 | – | 10000 | – | 400000
8 | CC1=C[C@]23C(=O)[C@@H](C=C(CO)[C@@H](O)[C@@]24OC(=O)CO[C@@H]14)[C@H]1[C@@H](C[C@H]3C)C1(C)C | 25 | 10000 | – | 10000 | – | 10000 | – | –
9 | CC(C)=CC(=O)O[C@H]1C(C)=C[C@]23C(=O)[C@@H](C=C(CO)[C@@H](O)[C@]12O)[C@H]1[C@@H](C[C@H]3C)C1(C)C | 55 | 66 | 109 | 86 | 82 | 4.3 | 74 | 283000
10 | CC1=C[C@]23C(=O)[C@@H](C=C(CO)[C@@H](O)[C@]2(O)[C@H]1OC(=O)C12C[C@@H]4C[C@@H](C[C@H]1C4)C2)[C@H]1[C@@H](C[C@H]3C)C1(C)C | 70 | 36 | 136 | 27 | 55 | 8.3 | 65 | 77000
11 | CC1=C[C@]23C(=O)[C@@H](C=C(CO)[C@@H](O)[C@]2(O)[C@H]1OC(=O)C1CCCCC1)[C@H]1[C@@H](C[C@H]3C)C1(C)C | 35 | 10000 | 104 | 10000 | 47 | 6 | 43 | 112000
12 | CC1=C[C@]23C(=O)[C@@H](C=C(CO)[C@@H](O)[C@@]24OC(=O)O[C@@H]14)[C@H]1[C@@H](C[C@H]3C)C1(C)C | – | 253 | 124 | 171 | 112 | 181 | 109 | 400000
13 | C/C=C/C(=O)O[C@H]1C(C)=C[C@]23C(=O)[C@@H](C=C(CO)[C@@H](O)[C@]12O)[C@H]1[C@@H](C[C@H]3C)C1(C)C | 0 | 802 | 110 | 821 | 91 | 9.1 | 93 | –
14 | CCCC(=O)O[C@H]1C(C)=C[C@]23C(=O)[C@@H](C=C(CO)[C@@H](O)[C@]12O)[C@H]1[C@@H](C[C@H]3C)C1(C)C | 18 | 318 | 88 | 313 | 87 | 25 | 115 | –
15 | CC1=C[C@]23C(=O)[C@@H](C=C(CO)[C@@H](O)[C@]2(O)[C@H]1OC(=O)c1ccccc1)[C@H]1[C@@H](C[C@H]3C)C1(C)C | 30 | 88 | 110 | 182 | 60 | 6 | 54 | –
16 | CC1=C[C@]23C(=O)[C@@H](C=C(CO)[C@@H](O)[C@]2(O)[C@H]1OC(=O)C1CCC1)[C@H]1[C@@H](C[C@H]3C)C1(C)C | 10 | 450 | 111 | 882 | 60 | 10 | 55 | –
17 | C/C=C(/C)C(=O)O[C@H]1C(C)=C[C@]23C(=O)[C@@H](C=C(CO)[C@@H](OC)[C@]12O)[C@H]1[C@@H](C[C@H]3C)C1(C)C | > 95 | 748 | 119 | 738 | 131 | 281 | – | –
18 | CC1=C[C@]23C(=O)[C@@H](C=C(CO)[C@@H](O)[C@]2(O)[C@H]1OC(=O)C1CC1)[C@H]1[C@@H](C[C@H]3C)C1(C)C | 30 | 243 | 112 | 256 | 81 | 26 | 83 | –
19 | CC#CC(=O)O[C@H]1C(C)=C[C@]23C(=O)[C@@H](C=C(CO)[C@@H](O)[C@]12O)[C@H]1[C@@H](C[C@H]3C)C1(C)C | 5 | 10000 | 112 | 10000 | – | 17 | – | –
20 | CC1=C[C@]23C(=O)[C@@H](C=C(CO)[C@@H](O)[C@]2(O)[C@H]1OC(=O)C1CCCC1)[C@H]1[C@@H](C[C@H]3C)C1(C)C | 30 | 65 | 107 | 69 | 58 | 6.5 | 54 | –
21 | CC1=C[C@]23C(=O)[C@@H](C=C(CO)[C@@H](O)[C@]2(O)[C@H]1O)[C@H]1[C@@H](C[C@H]3C)C1(C)C [INGENOL] | > 95 | 10000 | – | 10000 | – | 10000 | – | > 400000
